“And” between values parts separate entries of the source, which are not always exact repeats. Equal values may be shown once.
What was measured:
[1] = molecular target: T1, Mycothiol S-conjugate amidase (Mycobacterium tuberculosis, UniProt P9WJN1); experiment: Inhibition of Mycobacterium tuberculosis detoxification enzyme mycothiol-S-conjugate amidase (MCA)
T1 sequence (P9WJN1 whole entry): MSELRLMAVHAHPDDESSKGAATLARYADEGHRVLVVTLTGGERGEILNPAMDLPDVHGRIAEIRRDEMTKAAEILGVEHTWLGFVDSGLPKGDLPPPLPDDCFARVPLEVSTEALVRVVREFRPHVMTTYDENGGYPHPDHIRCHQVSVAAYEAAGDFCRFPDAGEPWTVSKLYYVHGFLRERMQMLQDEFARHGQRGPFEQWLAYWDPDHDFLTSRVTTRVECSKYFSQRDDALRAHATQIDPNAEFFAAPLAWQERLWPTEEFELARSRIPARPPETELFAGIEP

Bacteria = experiment: Minimum inhibitory concentration against bacterial strains; type: functional
1A9 [2] = experiment: Cytotoxicity against 1A9 ovarian cancer cells; type: functional, cell-based; conditions: Homo sapiens
Nucleic Acid = experiment: Binding affinity towards DNA extracted from MOLT-4 cells; type: cell-free; conditions: Homo sapiens
[3] = In vitro cytotoxicity against leukemia P-388 tumor cells; type: functional, cell-based; conditions: Mus musculus, P388
[4] = molecular target: Tubulin beta-4B chain (Homo sapiens) (UniProt P68371); experiment: (§1) Tubulin polymerization at a concentration of 100 uM incubated for 90 minutes; type: functional
How it was run: (§2)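 Tubulin polymerization was read as percent polymerization, with test drug at 100 µM and a 90 min incubation.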

1A9 [5] = experiment: Inhibition concentration against human ovarian 1A9 tumor cells; type: functional, cell-based
[6] = molecular target: Tubulin beta-4B chain (Homo sapiens) (UniProt P68371); experiment: as §1; how it was run: as §2
1A9 [7] = experiment: Cytotoxicity against 1A9 human ovarian carcinoma cells; type: functional, cell-based
OVCAR-3 = experiment: Cytotoxicity by measuring inhibitory concentration against ovcar-3 tumor cell line; type: functional, cell-based, Homo sapiens
[8] = Antiproliferation activity against cancer cell lines by mixed-lymphocyte-reaction proliferation assay; type: functional, cell-based; conditions: Homo sapiens
1A9 [9] = experiment: Inhibitory concentration against ovarian carcinoma 1A9 cell growth; type: functional, cell-based; conditions: Homo sapiens
1A9/ptx-22 [10] = experiment: (§3) Inhibitory concentration against beta-tubulin mutant 1A9PTX22 cell line; type: functional, cell-based; conditions: Homo sapiens
[11] = molecular target: Tubulin beta-4B chain (Homo sapiens) (UniProt P68371); experiment: Percent […] of tubulin by the compound; type: functional; how it was run: as §2
1A9/ptx-10 [12] = experiment: (§4) Inhibitory concentration against beta-tubulin mutant 1A9PTX10 cell growth; type: functional, cell-based; conditions: Homo sapiens
1A9/ptx-22 [13] = experiment: as §3; type: functional, cell-based; conditions: Homo sapiens; remark: listed apart in the source
1A9/ptx-10 [14] = experiment: as §4; type: functional, cell-based; conditions: Homo sapiens; remark: listed apart in the source

Sequence of Tubulin beta-4B chain (Homo sapiens) (P68371 whole entry): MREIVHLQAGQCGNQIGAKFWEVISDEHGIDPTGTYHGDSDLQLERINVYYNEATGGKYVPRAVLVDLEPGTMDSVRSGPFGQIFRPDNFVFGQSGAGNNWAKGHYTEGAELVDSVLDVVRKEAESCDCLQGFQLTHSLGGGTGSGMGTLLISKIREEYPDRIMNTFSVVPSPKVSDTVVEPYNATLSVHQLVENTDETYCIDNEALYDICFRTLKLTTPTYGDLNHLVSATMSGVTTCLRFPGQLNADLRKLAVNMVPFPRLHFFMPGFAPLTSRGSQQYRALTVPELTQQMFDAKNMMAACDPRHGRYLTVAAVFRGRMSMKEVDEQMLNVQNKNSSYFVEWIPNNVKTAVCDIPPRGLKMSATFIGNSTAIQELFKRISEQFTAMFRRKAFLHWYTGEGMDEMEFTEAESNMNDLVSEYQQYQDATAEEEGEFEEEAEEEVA

## O=C(NCCSSc1ccc(F)cc1)/C(Cc1cc(F)cc(F)c1)=N/O
[1]
  IC50: 2720 µM
Bacteria
  MIC: 0.46 ug m/L

## COC1=C(CC=C(C)C)[C@]2(OC(=O)C3=C[C@]4(OC)C[C@H]5C(C)(C)OC(CC=C(C)C)(C4=O)[C@]35O2)C(=O)C2=C1C=CC(C)(C)O2
1A9 [2]
  IC50: 5 µM

## CCNC1COC(OC2C(OC)OC(C)C(NOC3CC(O)C(SC(=O)c4c(C)c(I)c(OC5OC(C)C(O)C(OC)C5O)c(OC)c4OC)C(C)O3)C2O)CC1OC (centres undefined)
Nucleic Acid
  K obs: 4.1 µM

## Cc1cc(O)c2c(c1)[C@H]1[C@@H](C(C)C)CC[C@@]1(C)C(=O)C2=O
[3]
  IC50: 13.9 µM

## CCOC(=O)/C1=C/[C@@H]2[C@@H](C(C)C)CC=C(C)[C@@H]2C[C@H](OC(=O)/C=C/c2cn(C)cn2)[C@]2(C)C=C[C@@]1(O)O2 [SARCODICTYIN B]
[4]
  TP: 71%
1A9 [5]
  IC50: 0.002 µM
[6]
  TP: 71%

## COC(=O)[C@]1(O)C(=O)c2c(cc(C)c(Br)c2O)[C@H]2[C@@H](C(C)C)CC[C@]21C [HAMIGERAN A]
[3]
  IC50: 31.6 µM

## CC/C=C\C=C/C(=O)N/C=C\C[C@H]1C[C@H]2C[C@H](O)C[C@H](Cc3cccc(O)c3C(=O)O1)O2
1A9 [7]
  IC50: 0.0707 µM

## CCNC1COC(OC2C(OC)OC(C)C(NOC3CC(O)C(SC(=O)c4c(C)cc(OC5OC(C)C(O)C(OC)C5O)c(OC)c4OC)C(C)O3)C2O)CC1OC (centres undefined)
Nucleic Acid
  K obs: 180 µM

## O=C(NCCSSCCNC(=O)/C(Cc1ccc(O)c(Br)c1)=N/O)/C(Cc1ccc(O)c(Br)c1)=N/O [PSAMMAPLIN A]
Bacteria
  MIC: 4.85 ug m/L

## CCNC1COC(OC2C(OC)OC(C)C(NOC3CC(O)C(SC(=O)c4c(C)c(Br)c(OC5OC(C)C(O)C(OC)C5O)c(OC)c4OC)C(C)O3)C2O)CC1OC (centres undefined)
Nucleic Acid
  K obs: 10 µM

## CC(=O)OC1C(=O)[C@@]2(C)[C@H]([C@H](OC(=O)c3ccco3)[C@]3(O)C[C@H](OC(=O)[C@H](O)[C@@H](NC(=O)c4ccccc4)c4ccccc4)C(C)=C1C3(C)C)[C@]1(OC(C)=O)CO[C@@H]1C[C@@H]2O (some centres undefined)
OVCAR-3; Homo sapiens, OVCAR-3
  IC50: 0.0451 µM
OVCAR-3; ovcar-3
  IC50: 0.045 µM

## Cc1cccc(C)c1SSCCNC(=O)/C(Cc1cc(F)cc(F)c1)=N/O
Bacteria
  MIC: 0.28 ug m/L

## CCCCCCCCCC[C@H]1C[C@H]1CCCC/C=C\CC[C@@H](O)C(=O)N[C@@H](CO[C@@H]1O[C@@H](CO)[C@@H](O)[C@H](O)[C@@H]1OC/C=C(\C)CCC=C(C)C)[C@H](O)CCCCCCC[C@@H]1C[C@@H]1CCCCCCCCCC
[8]
  IC50: 28 µM

## O=C(/C=C/c1ccccc1)N/C=C/C[C@H]1C[C@H]2C[C@H](O)C[C@H](Cc3cccc(O)c3C(=O)O1)O2
1A9 [7]
  IC50: 0.05 µM

## C=CCO[C@@H]1[C@H](OC[C@H](NC(=O)[C@H](O)CC/C=C\CCCC[C@@H]2C[C@@H]2CCCCCCCCCC)[C@H](O)CCCCCCC[C@@H]2C[C@@H]2CCCCCCCCCC)O[C@@H](CO)[C@@H](O)[C@@H]1O
[8]
  IC50: 7.1 µM

## CCOC(=O)/C1=C/[C@@H]2[C@@H](C(C)C)CC=C(C)[C@@H]2C[C@H](OC(=O)/C=C/c2cn(C)cn2)[C@]2(C)C=C[C@@]1(OC)O2
[4]
  TP: 46%
1A9 [5]
  IC50: 0.002 µM
[6]
  TP: 46%

## CC(=O)OC1C(=O)[C@@]2(C)[C@H]([C@H](OC(=O)c3ccc4ccccc4c3)[C@]3(O)C[C@H](OC(=O)[C@H](O)[C@@H](NC(=O)c4ccccc4)c4ccccc4)C(C)=C1C3(C)C)[C@]1(OC(C)=O)CO[C@@H]1C[C@@H]2O (some centres undefined)
OVCAR-3; ovcar-3
  IC50: > 11000 µM

## CCCCCCCCCC[C@H]1C[C@H]1CCCC/C=C\CC[C@@H](O)C(=O)N[C@@H](CO[C@@H]1O[C@@H](CO)[C@@H](O)[C@H](O)[C@@H]1OCC=C(C)C)[C@H](O)CCCCCCC[C@@H]1C[C@@H]1CCCCCCCCCC
[8]
  IC50: > 50 µM

## CCCCCCCCCC[C@H]1C[C@H]1CCCC/C=C\CC[C@@H](O)C(=O)N[C@@H](CO[C@@H]1O[C@@H](CO)[C@@H](O)[C@H](O)[C@@H]1O)[C@@H](CCCCCCC[C@@H]1C[C@@H]1CCCCCCCCCC)OC=C(C)C
[8]
  IC50: 28 µM

## CCNC1COC(OC2C(OC)OC(C)C(NOC3CC(O)C(SC(=O)c4c(C)c(C)c(OC5OC(C)C(O)C(OC)C5O)c(OC)c4OC)C(C)O3)C2O)CC1OC (centres undefined)
Nucleic Acid
  K obs: 38 µM

## Nc1ccc(SSCCNC(=O)/C(Cc2cccc(Br)c2)=N/O)cc1
[1]
  IC50: 185 µM
Bacteria
  MIC: 0.09 ug m/L

## CO[C@]12C=C[C@](C)(O1)[C@@H](OC(=O)/C=C/c1csc(C)n1)C[C@H]1C(C)=CC[C@H](C(C)C)[C@H]1/C=C\2COC1OCC(O)C(O)C1OC(C)=O (some centres undefined)
[4]
  TP: 56%
[6]
  TP: 56%

## O=C(/C=C/c1cccs1)N/C=C/C[C@H]1C[C@H]2C[C@H](O)C[C@H](Cc3cccc(O)c3C(=O)O1)O2
1A9 [7]
  IC50: 0.0413 µM

## Cc1cccc(C)c1SSCCNC(=O)/C(Cc1cccc(Br)c1)=N/O
Bacteria
  MIC: 0.11 ug m/L

## O=C(NCCSSc1ccc(F)cc1)/C(Cc1cccc(Br)c1)=N/O
[1]
  IC50: 90 µM
Bacteria
  MIC: 0.11 ug m/L

## Cc1cc2c(c(O)c1Br)C(=O)C(=O)[C@]1(C)CC[C@H](C(C)C)[C@H]21 [HAMIGERAN B]
[3]
  IC50: 13.5 µM

## CCCOC(=O)/C1=C/[C@@H]2[C@@H](C(C)C)CC=C(C)[C@@H]2C[C@H](OC(=O)/C=C/c2cn(C)cn2)[C@]2(C)C=C[C@@]1(OC)O2
[4]
  TP: 69%
1A9 [5]
  IC50: 0.003 µM
[6]
  TP: 69%

## CCNC1COC(OC2C(OC)OC(C)C(NOC3CC(O)C(SC(=O)c4c(C)c(F)c(OC5OC(C)C(O)C(OC)C5O)c(OC)c4OC)C(C)O3)C2O)CC1OC (centres undefined)
Nucleic Acid
  K obs: 44 µM

## CC/C=C/C=C/C(=O)N/C=C/C[C@H](O)C[C@H]1C[C@H](OC(C)=O)C[C@H](Cc2cccc3c2C(=O)OC(C)(C)O3)O1
1A9 [7]
  IC50: 0.035 µM

## CC(=O)O[C@@H]1C2=C(C)[C@@H](OC(=O)[C@H](O)[C@@H](NC(=O)c3ccccc3)c3ccccc3)C[C@@](O)([C@@H](OC(=O)c3ccccc3)c3ccccc3[C@H]1OC(C)=O)C2(C)C
OVCAR-3; ovcar-3
  IC50: 0.028 µM and 0.28 µM

## Nc1ccc(SSCCNC(=O)/C(Cc2ccc(O)c(Cl)c2)=N/O)cc1
[1]
  IC50: 35 µM
Bacteria
  MIC: 1.23 ug m/L

## CCNC1COC(OC2C(OC)OC(C)C(NOC3CC(O)C(SC(=O)c4c(C)c(Cl)c(OC5OC(C)C(O)C(OC)C5O)c(OC)c4OC)C(C)O3)C2O)CC1OC (centres undefined)
Nucleic Acid
  K obs: 32 µM

## CCOC(=O)c1c(OCC)cc(C)cc1[C@H]1[C@@H](C(C)C)CC[C@@]1(C)C(=O)OCC
[3]
  IC50: 54.2 µM

## CC(=O)OC1C(=O)[C@@]2(C)[C@H]([C@H](OC(=O)c3ccc(N(C)C)cc3)[C@]3(O)C[C@H](OC(=O)[C@H](O)[C@@H](NC(=O)c4ccccc4)c4ccccc4)C(C)=C1C3(C)C)[C@]1(OC(C)=O)CO[C@@H]1C[C@@H]2O (some centres undefined)
OVCAR-3; Homo sapiens, OVCAR-3
  IC50: 2.21 µM
OVCAR-3; ovcar-3
  IC50: 2.2 µM

## C/C(=C\c1ccccn1)[C@@H]1C[C@@H]2O[C@]2(C)CCC[C@H](C)[C@H](O)[C@@H](C)C(=O)C(C)(C)[C@@H](O)CC(=O)O1
1A9 [9]
  IC50: 0.0001 µM
1A9/ptx-22 [10]
  IC50: 0.00015 µM
[11]
  TP: 79.5%
1A9/ptx-10 [12]
  IC50: 0.001 µM
1A9/ptx-22 [13]
  IC50: 0.00015 µM
1A9/ptx-10 [14]
  IC50: 0.001 µM

## CCNC1COC(OC2C(O[C@H]3C#C/C=C\C#C[C@@](C)(O)C(=C/CSSSC)/C3=C(\NC(=O)OC)C(C)=O)OC(C)C(NOC3CC(O)C(SC(=O)c4c(C)c(I)c(OC5OC(C)C(O)C(OC)C5O)c(OC)c4OC)C(C)O3)C2O)CC1OC (some centres undefined)
Nucleic Acid
  K obs: 0.135 µM

## CC/C=C\C=C/C(=O)N/C=C/C[C@H]1C[C@H]2C[C@H](O)C[C@H](Cc3cccc(O)c3C(=O)O1)O2 [APICULAREN A]
1A9 [7]
  IC50: 0.00078 µM

## CNC(=O)/C1=C/[C@@H]2[C@@H](C(C)C)CC=C(C)[C@@H]2C[C@H](OC(=O)/C=C/c2cn(C)cn2)[C@]2(C)C=C[C@@]1(OC)O2
[4]
  TP: 52%
1A9 [5]
  IC50: 0.045 µM
[6]
  TP: 52%

## CCCCCCCCCC[C@H]1CC1CCCC/C=C\CC[C@@H](O)C(=O)N[C@@H](CO[C@@H]1OC(CO)[C@@H](O)[C@H](O)[C@@H]1OCC=C(C)C)[C@H](O)CCC/C=C\CCCC[C@@H]1C[C@@H]1CCCCCCCCCC (single isomer, unassigned)
[8]
  IC50: > 50 µM

## CC/C=C\C=C/C(=O)N/C=C/C[C@H]1C[C@H]2C[C@H](OC(C)=O)C[C@H](Cc3cccc(O)c3C(=O)O1)O2
1A9 [7]
  IC50: 0.0032 µM

## COC(=O)/C1=C/[C@@H]2[C@@H](C(C)C)CC=C(C)[C@@H]2C[C@H](OC(=O)/C=C/c2cn(C)cn2)[C@]2(C)C=C[C@@]1(O)O2 [SARCODICTYIN A]
[4]
  TP: 67%
1A9 [5]
  IC50: 0.34 µM
[6]
  TP: 67%

## C/C(=C\c1ncccc1C)[C@@H]1C[C@@H]2O[C@]2(C)CCC[C@H](C)[C@H](O)[C@@H](C)C(=O)C(C)(C)[C@@H](O)CC(=O)O1
1A9 [9]
  IC50: > 0.3 µM
1A9/ptx-22 [10]
  IC50: > 0.3 µM
[11]
  TP: 0%
1A9/ptx-10 [12]
  IC50: > 0.3 µM
1A9/ptx-22 [13]
  IC50: > 0.3 µM
1A9/ptx-10 [14]
  IC50: > 0.3 µM

From ChEMBL document CHEMBL1143652, “Joys of molecules. 2. Endeavors in chemical biology and medicinal chemistry” (J Med Chem, 2005)
